Only some compounds are listed: those with a hit (about 4.6% of all), similar ones and a draw of the others.
OX1R antag-1: human HCRTR1 antagonism | 330,000 tested, 0.43% active | O43613 | CHO/OX1R cells, Fluo-8 calcium fluorescence, orexin A | inhibition, % at 5 µM;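 active = inhibition above its plate's threshold, mean inhibition of all tested compounds on the plate plus 3 SD, cut at about 37% in these data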
OX1R antag-2: antagonists of human orexin 1 receptor (OX1R) | OX1R-expressing cells, FRET antagonist read-out | 330,000 tested, 1.8% active | inhibition, % at 6.6 µM | AID 485270; in the data active = inhibition mostly above about 38%, no sharp cut-off; inactive = mostly below about 40%
TAAR1 ag: agonists of human TAAR1 | Q96RJ0 | CHO RD-HGA16 TAAR1, Fluo-8 calcium fluorescence; vehicle wells 0%, saturating PEA agonist 100% | activation, % at 3 µM | 360,000 tested, 0.99% active | AID 624467;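 active = activation above the mean activation of all test compounds in the run plus 3 SD, cut at about 38% in these data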
Target sequence (Q96RJ0 whole entry, looked up): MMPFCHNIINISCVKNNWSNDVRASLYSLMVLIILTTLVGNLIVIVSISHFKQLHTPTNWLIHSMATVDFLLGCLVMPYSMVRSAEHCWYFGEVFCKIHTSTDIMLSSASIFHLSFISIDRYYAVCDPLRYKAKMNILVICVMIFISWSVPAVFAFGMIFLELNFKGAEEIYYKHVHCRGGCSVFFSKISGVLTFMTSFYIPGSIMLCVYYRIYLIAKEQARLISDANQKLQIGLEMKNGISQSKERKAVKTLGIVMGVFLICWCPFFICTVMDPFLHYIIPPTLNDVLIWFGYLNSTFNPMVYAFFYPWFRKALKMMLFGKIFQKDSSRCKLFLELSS
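Assay system – CHO-derived RD-HGA16 cells with stable Gα16 and human TAAR1 · Compound dosing – one-point dosing at 3 µM (nominal) · Incubation – 17-24 h seeding, 75 min 37 °C dye, 30 min RT · Measured by – kinetic Fluo-8 calcium fluorescence · Control set – DMSO vehicle as 0%, PEA at EC100 as 100% · Repeats – single well for each compound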
CHO parental Ca: counter-screen for OX1R antagonists: effect in parental CHO cells; parental CHO-K1, ATP-induced calcium, Fluo-8 fluorescence; inhibition, % at 5.6 µM; 330,000 tested, 0.63% active;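 active = inhibition above that plate's mean sample inhibition plus 3 SD, cut at about 26% in these data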
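Test system: parental CHO cells; detection: calcium-sensitive Fluo-8 fluorescence; evaluation: percent inhibition of calcium signal; also added: ATP as calcium-mobilizing challenge; repeats: one well per compound; control set: ATP-challenged DMSO wells low, unchallenged DMSO wells high; compound: single nominal dose of 5.6 µM per compound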
TAAR1 antag: antagonists of human TAAR1 | CHO RD-HGA16 TAAR1, Fluo-8 calcium fluorescence, antagonist | inhibition, % at 3 µM | 360,000 tested, 1.5% active | AID 624466;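 active = inhibition above a per-plate cutoff, the mean inhibition of test compounds on that plate plus 3 SD, cut at about 49% in these data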
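Test system: hTAAR1-expressing CHO RD-HGA16 cells, Gα16-coupled; Probe or stimulus: EC80 β-phenethylamine stimulus; Compound dosing: single nominal final test compound concentration of 3 µM; Timing: 140 s kinetic read after compound, 140 s after agonist; Signal: Fluo-8 calcium-sensitive fluorescence; Measure: % inhibition of agonist calcium response; Controls: DMSO and EC80 PEA controls.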
GPR7 antagonist: blocks human GPR7 receptor signaling | GPR7-expressing cells, fluorescence antagonist assay | inhibition, % at 4.4 µM | 290,000 tested, 1.1% active | P48145; in the data active = inhibition above about 16%, passing the limit was not always enough;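 also: cells stimulated with the agonist NPW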
Target sequence (P48145 whole entry, looked up): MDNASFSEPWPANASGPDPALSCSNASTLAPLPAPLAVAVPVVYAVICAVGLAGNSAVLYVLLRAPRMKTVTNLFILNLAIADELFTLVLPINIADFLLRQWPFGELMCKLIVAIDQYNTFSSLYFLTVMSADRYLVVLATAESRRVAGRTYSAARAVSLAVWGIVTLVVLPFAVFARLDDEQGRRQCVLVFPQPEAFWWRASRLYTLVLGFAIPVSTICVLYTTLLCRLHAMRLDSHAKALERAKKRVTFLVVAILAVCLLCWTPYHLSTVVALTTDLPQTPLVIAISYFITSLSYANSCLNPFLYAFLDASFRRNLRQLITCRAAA
OX1R Ca confirm: OX1R (human) antagonism, confirmed. shares compounds with OX1R antag-1. CHO/OX1R cells, orexin A calcium Fluo-8 fluorescence. inhibition, % at 5 µM. 1,100 tested, 38% active; in the data active = inhibition above about 29%
CHO Ca triplic: counter-screen for OX1R antagonists: effect in parental CHO cells. 1,100 tested, 9.3% active. shares compounds with OX1R antag-1. AID 492965. parental CHO-K1, ATP-induced calcium, Fluo-8 fluorescence. inhibition, % at 5.6 µM;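 active = inhibition above a per-plate limit, the mean inhibition of that plate's test compounds plus 3 SD, cut at about 25% in these data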
Hits are given with their value; n = inactive; x = no result given.

SMILES | OX1R antag-1 | OX1R antag-2 | TAAR1 ag | CHO parental Ca | TAAR1 antag | GPR7 antagonist | OX1R Ca confirm | CHO Ca triplic
O=C(CN(c1cccc([N+](=O)[O-])c1)S(=O)(=O)c1ccccc1)NCc1ccccc1 | n | n | n | n | n | n | x | x
COc1cc(NC(=O)[C@@H](Cc2ccccc2)NC(=O)[C@H]2O[C@@H](n3ccc(=O)[nH]c3=O)[C@H](O)[C@@H]2O)cc(OC)c1OC | x | x | n | x | n | x | x | x
CCOC(=O)N[C@@H](Cc1cccnc1)C(=O)N1CCC[C@H]1C(=O)NC1CCCC1 | x | x | n | x | n | x | x | x
COC(=O)[C@]12C[C@H](CC(=O)NCCc3ccccc3OC)C(=O)N(Cc3ccccc3)C1=C[C@H](C1CCCC1)O[C@@H]2C | x | x | n | x | n | x | x | x
COCCCNC(=O)/C(C#N)=C/c1c(N2CCN(c3cccc(Cl)c3)CC2)nc2c(C)cccn2c1=O | n | n | n | n | n | n | x | x
COc1ccc(CCN2CC3=C(C2=O)C(c2ccccc2)NC(=O)N3C)cc1OC (centres undefined) | n | n | n | n | n | n | x | x
CCc1nccn1S(=O)(=O)c1ccc2ccc(C)cc2c1 | 56 | n | n | n | n | n | n | n
CC(C)(C)c1ccccc1OCC(=O)Nc1ccccc1C(=O)NCc1cccnc1 | 43 | n | n | n | 58 | n | n | n
O=S(=O)(c1ccc(F)cc1)N1CCCc2nc(-c3ccccc3)ccc21 | x | x | n | x | n | x | x | x
CCCc1ccc(C2C3=C(CC(C)(C)CC3=O)NC3=C2C(=O)c2ccccc23)cc1 (centres undefined) | 66 | n | n | n | n | n | n | n
CCC(Oc1ccccc1)C(=O)OCC(=O)Nc1sccc1C(N)=O (centres undefined) | 44 | n | n | n | n | x | n | n
COc1ccc(-c2nc(NC3=NCCCCC3)sc2C)cc1 | 55 | n | n | n | n | n | n | n
COc1ccc(Sc2ccc(NC(=O)c3ccccc3Cl)cc2C#N)cc1 | n | n | n | n | n | n | x | x
CC(C)Sc1nc(C(F)(F)F)cc(=O)n1-c1ccccc1 | n | n | n | n | n | n | x | x
COC(=O)[C@@]1(C(C)C)N=C(c2cc(OC)c(OC)c(OC)c2)[C@]2(O1)C(=O)N(C)c1ccc(Br)cc12 | x | x | n | x | n | x | x | x
O=C1NCC(c2ccccc2)C1C(=O)N/N=C\c1ccc(-c2ccc(Cl)c(Cl)c2)o1 (centres undefined) | 52 | n | n | n | n | n | 51 | n
CCOC(=O)c1nn(-c2ccccc2)cc1O | n | n | n | n | n | n | x | x
C(=C\c1ccccc1)/CN1CCN(c2ncnc3c2oc2ccccc23)CC1 | 48 | n | n | n | n | n | n | 57
O=C(COC(=O)C12CC3CC(CC(Br)(C3)C1)C2)Nc1cccc(S(=O)(=O)N2CCOCC2)c1 | 47 | n | n | n | n | x | 32 | n
O=C(Nc1ccc([N+](=O)[O-])cc1)Nc1ccc2c(c1)OCCO2 | n | n | n | n | n | n | n | n
CC(=Nc1ccccc1O)c1sc2ccccc2c1O | n | n | n | n | n | n | n | n
Cc1cccc(OCC(=O)Nc2ccncc2)c1C | n | n | n | n | n | n | n | 51
CC(C)C(NC(=S)NCc1ccccc1)C(=O)O (centres undefined) | n | n | n | n | n | n | n | n
C=CC[C@]12C[C@@]3(O[C@H](c4ccccn4)N=C3C[C@H](c3ccc(OC)cc3)[C@H]1C)N(C1CCN(Cc3ccccc3)CC1)C2=O | x | x | n | x | n | x | x | x
O=C(Nc1ccc(OC(F)F)c(Cl)c1)c1cccc(OC(F)F)c1 | 53 | n | x | n | x | n | n | n
SMILES | OX1R antag-1 | OX1R antag-2 | TAAR1 ag | CHO parental Ca | TAAR1 antag | GPR7 antagonist | OX1R Ca confirm | CHO Ca triplic
Cc1cc(C)nc(SCC(=O)Nc2ccc(N3CCOCC3)c(Cl)c2)n1 | n | n | n | n | n | n | n | 31
CCOC(CNCc1cc(C)c2[nH]c3ccccc3c2c1C)OCC | x | x | n | x | n | x | x | x
N#Cc1ccc2c(=O)n(-c3ccccc3)sc2c1 | x | x | n | x | n | x | x | x
C[C@@H]1CN([C@@H](C)CO)C(=O)CCCn2nncc2CO[C@@H]1CN(C)C(=O)C1CC1 | x | x | n | x | n | x | x | x
O=C(NCCC1CCCCN1S(=O)(=O)c1ccc(Cl)cc1)C(=O)NCCN1CCOCC1 (centres undefined) | n | n | n | n | n | x | x | x
COC(=O)c1c(C)[nH]c(C=O)c1-c1ccccc1 | n | n | n | n | n | n | x | x
O=C(COC(=O)[C@H](Cc1c[nH]c2ccccc12)NC(=O)c1cccs1)NCc1ccccc1 | n | n | n | n | n | n | n | n
COc1ccc(CN(C)c2ccc(S(=O)(=O)N3CCN(C)CC3)cc2[N+](=O)[O-])cc1OC | 46 | n | n | n | n | x | n | 65
CCOc1cc(S(=O)(=O)Nc2ccccc2CC)ccc1Cl | 56 | n | n | n | n | n | n | n
CN1CCc2c(c3ccccc3n2Cc2ccccc2)C1 | n | n | n | n | n | n | x | x
NC(=O)c1c(N)[nH]c(C(=O)c2ccccc2)c1-c1ccc2ccccc2c1 | x | x | n | x | n | x | x | x
O=C(NCCCn1ccnc1)c1cccc(S(=O)(=O)NCc2ccccc2)c1 | n | n | n | n | n | n | x | x
O=C(CN(c1cccc([N+](=O)[O-])c1)S(=O)(=O)c1ccccc1)N(Cc1ccccc1)Cc1ccccc1 | n | n | n | n | n | n | n | n
O=C(c1ccc(S(=O)(=O)Nc2ccc(F)cc2)cc1)N1CCN(c2ccccn2)CC1 | n | n | n | n | n | n | 49 | n
Nc1nc2n(n1)C(c1ccccc1)CC(c1ccc(F)cc1)N2 (centres undefined) | n | n | n | n | n | n | x | x
COc1ccc2c(=O)c(-c3nc(C)cs3)coc2c1 | n | n | n | n | n | n | x | x
CCN(CC)c1ncnc2c1ncn2[C@H]1CN(C2CCCC2)C[C@@H](CO)O1 | x | x | n | x | n | x | x | x
COc1ccc(Cl)cc1NC(=O)c1[nH]nc(OC)c1[N+](=O)[O-] | 105 | n | n | n | n | n | n | n
CCOc1cccc(-c2c(C(=O)N/N=C/c3cccnc3)nnn2-c2nonc2N)c1 | n | n | n | n | n | n | x | x
CCN(CC)S(=O)(=O)c1cccc(C(=O)/C=C2/N(C)c3ccccc3C2(C)C)c1 | n | n | n | n | 59 | n | n | n
CC(C(=O)N1CCc2ccccc2C1)N(c1ccccc1)S(C)(=O)=O (centres undefined) | n | n | n | n | n | n | x | x
Cc1cccc(N=Nc2c(N)n[nH]c2-c2ccc(Cl)cc2)c1 | n | n | n | n | n | n | n | n
CC1=CC(C)(C)N(S(=O)(=O)c2ccc(C)cc2)c2ccc(C)cc21 | n | n | n | n | n | n | n | 56
COc1ccc(CCC(=O)NCc2ccccc2OC)cc1 | n | n | n | n | n | n | n | n
